Our source for the inhibition values is PubChem BioAssay AID504414 (Broad Institute, 2011).

Hit rate of the full screen: of about 330,000 compounds, about 55 (0.02%) were called active. The list comes from a sample in which actives are over-represented; it also holds similar structures and randomly drawn compounds. Values without a mark were called inactive.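 Rule for the calls: active = highest replicate inhibition of at least 40%; inactive = the rest.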

What is called inhibition is the drop in the measured response relative to a control, in per cent.

The target of this experiment is Golgi-associated PDZ and coiled-coil motif-containing protein (Homo sapiens) (UniProt Q9HD26). The experiment is described as follows: disruption of CAL PDZ-reporter peptide interaction – biochemical, fluorescence polarization, Cer-tagged CAL PDZ, HTS, primary screen (AID 504414).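 Note: plate controls were DMSO neutral control wells for no effect and unlabeled competitor peptide control wells for full effect.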 As to conditions: purified CAL PDZ, TMR-peptide fluorescence polarization, 1 h; at 20 µM; hits give high values. A digest of the protocol: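 System: tagged CAL PDZ domain. Schedule: 1 h room-temperature incubation prior to read. Signal: fluorescence polarization (mP). Measure: percent inhibition from loss of millipolarization.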
(In general: Polarisation of emitted light reports the rotation of a fluorescent probe.)
`CN(C)c1ccc(CNC2C3CC4CC(C3)CC2C4)cc1` (stereo not given): the inhibition was -1.31%.
The same measure for `CC(C)(C)C(=O)N(Cc1ccccc1)c1ccccn1`: 0.0459%.
The figure for `Cc1ccc(C(=O)O)c(NC=O)c1OCc1ccccc1` is -0.888%; for `Cc1onc(-c2c(F)cccc2Cl)c1C(=O)N(C)CC(=O)Nc1cccc(F)c1` it is -1.86%; for `C#CCN1CC(C)/C(=N/O)CC1C` (stereo not given) it is -0.192%.
The figure for `S=c1[nH]cc(-c2ccc(Cl)cc2)n1-c1ccccc1` is -1.13%.
With `CN1/C(=c2/s/c(=C3/C(=O)N(c4ccccc4)NC3=Nc3ccccc3)n(C)c2=O)C(C)(C)c2ccccc21`, the inhibition was 0.46%.
The figure for `Cc1ccoc1C(=O)Nc1cccc(Oc2ccccc2)c1` is -1.61%.
For the compound `O=C(Nc1ccc(C2CC2(Cl)Cl)cc1)c1cccc([N+](=O)[O-])c1` (stereo not given), the inhibition is 8.41%.
Take `CC1CN(C(=S)Nc2ccc(Br)cc2Cl)CC(C)O1` (stereo not given): the inhibition was 0.196%.
For the compound `CSCC[C@H](NC(=O)NCc1cccs1)C(=O)O`, the inhibition is 1.04%.
The same measure for `O=C(OCC(=O)N1CCCCCC1)c1ccc(Br)c(S(=O)(=O)N2CCOCC2)c1`: 0.404%; for `CCOc1ccc(NC(=O)CC(Cc2ccc(Cl)cc2)C(=O)O)cc1` (stereo not given): -0.804%; for `O=c1c2ccccc2cnn1Cc1n[nH]c(=S)n1-c1ccccc1F`: 0.871%.
The figure for `O=C(/C=C/c1ccccc1[N+](=O)[O-])OCC(=O)N1CCCC1` is -0.608%.
As to `CC(=O)c1ccc(NC(=O)C(C)OC(=O)c2ccc(NS(=O)(=O)c3ccc4[nH]c(=O)[nH]c4c3)cc2)cc1` (stereo not given), the inhibition is 1.56%.
With `Cc1csc(SCC(=O)N(c2ccccc2)C(C)C)n1`, the inhibition was -2.45%.
In the case of `CCN(CC)S(=O)(=O)c1cccc(-c2n[nH]c(=S)n2/N=C/c2ccc(C(=O)OC)cc2)c1`, the inhibition is -1.46%.
Take `CSc1ccc(Cl)c(C(=O)OCC(=O)N2CC(C)OC(C)C2)c1` (stereo not given): the inhibition is 1.25%.
For `COc1ccc(Cn2c(-c3ccc(Cl)cc3)c[n+]3ccccc23)cc1`, the inhibition was -2.82%.
Take `Cc1ccc(C(=O)NN(CCC#N)C2=NS(=O)(=O)c3ccccc32)cc1`: the inhibition is -0.552%.
For `O=c1[nH]oc(O)c1-c1ncc(C(F)(F)F)cc1Cl`, the inhibition is -0.466%.
Regarding `CC(=O)C1=C(C)NC2=C(C(=O)CC(C)(C)C2)C1C` (stereo not given), the inhibition is -0.554%.
The same measure for `Cc1ccc(NC(=O)C2CC2c2ccccc2)cc1` (stereo not given): -0.307%.
The figure for `CN(C)C(=O)CCc1ccc2c3c([nH]c2c1)[C@]1(C)[C@@H](C(=O)N2CCCCC2)C[C@H](CC(=O)NCCC2=CCCCC2)C(=O)N1CC3` is -0.602%; for `CCN(CC)C(=O)CS(=O)CC(=O)Nc1cc(OCCOC)c(Cl)cc1Cl` (stereo not given) it is -0.37%.
For the compound `COc1ccc(CNC(=O)CSc2n[nH]c(N)n2)cc1OC`, the inhibition was -2.17%.
Turning to `O=C(COc1coc(CN2CCN(c3ccccc3)CC2)cc1=O)N1CCc2ccccc21`, the inhibition was -0.986%.
As for `O=C(/C=C/Nc1ccc(S(=O)(=O)Nc2cnc3ccccc3n2)cc1)c1cccnc1`, the inhibition was -1.99%.
The same measure for `COC(=O)c1cc(C(=O)N(Cc2ccccc2)c2ccccn2)cc([N+](=O)[O-])c1`: -1.95%; for `Cc1cccc(C(=O)OCC(=O)NC(C)C2CC3CCC2C3)c1O` (stereo not given): 1.53%.
The same measure for `Cc1nc(-c2ccccc2)sc1-c1nnc(C2CC2)o1`: -0.361%; for `COc1ccc(-n2c(O)c(C=NCC(c3ccco3)N3CCCC3)c3ccccc3c2=O)cc1OC` (stereo not given): -2.24%; for `CC(C(=O)N(C)CC(=O)Nc1ccccc1C(F)(F)F)N1C(=O)c2ccccc2C1=O` (stereo not given): -0.0605%.
The figure for `Cc1sc2ncn(CC(=O)NCCN(C)C)c(=O)c2c1S(=O)(=O)N1CCC(C)CC1` is -1.98%; for `O=C1COc2c1ccc(O)c2O` it is -0.377%; for `CC1CCCCC1NC(=O)CCS(=O)(=O)c1ccc2c(c1)NC(=O)CO2` (stereo not given) it is -0.536%.
`CCC(C(=O)NC1CCCCC1)N(C(=O)c1snc(C(N)=O)c1N)c1ccc(OC)cc1OC` (stereo not given): the inhibition is -1.96%.
The figure for `COCCNC(=O)/C(C#N)=C/c1nc(N(C)C)n(-c2ccc(F)cc2)c1Cl` is -6.48%; for `CCOC(=O)C1Cn2c(nc3c(c2=O)C(C)(CC)Cc2ccccc2-3)S1` (stereo not given) it is -2.98%; for `C=CCN1C(=O)C(O)(CC(=O)c2ccccn2)c2ccccc21` (stereo not given) it is 0.0287%.
The figure for `COc1cc2ccccc2cc1C(=O)Nc1ccc(NC(=O)c2cccs2)cc1` is -1.38%; for `O=C(C1CC(=O)N(C2CCCCC2)C1)N1CCN(c2ccccc2)CC1` (stereo not given) it is -3.07%; for `Nc1cc2c(cc1Br)-c1ccc(F)cc1C2=O` it is -0.277%.
For the compound `CCN(CC)CCN1C(=O)C2C(C(=O)Nc3ccc(Br)cc3)C3C=CC2(O3)C1C(=O)NC1CCCCC1` (stereo not given), the inhibition is 0.206%.
The same measure for `COc1ccc(-c2c(C)nn3c(N4CCC(C(=O)N5CCCCC5)CC4)cc(C)nc23)cc1OC`: 0.851%; for `Cc1ccccc1OCCC(=O)OCC(=O)NCCc1ccc(S(N)(=O)=O)cc1`: -0.918%.
`O=C(CN(CC1CCCO1)C(=O)CNS(=O)(=O)c1ccc(Cl)cc1)NCc1ccccc1` (stereo not given): the inhibition was -2.47%.
The same measure for `CCOCCCN(C)C1CCN(C(=O)c2oc3ccccc3c2NC(=O)Cc2cccc([N+](=O)[O-])c2)CC1`: -0.742%; for `Nn1c(SCc2ccccc2)nnc1C1CCCCC1`: -0.356%; for `CC(=O)c1c(C)[nH]c(C(=O)Nc2cc(S(=O)(=O)N(C)C)ccc2C)c1C`: -0.89%.
The figure for `COc1c(C)cc(C(=O)C2CCCN(S(=O)(=O)c3c(C)noc3C)C2)cc1C` (stereo not given) is -2.46%; for `COc1cc(C2C(C(=O)c3sc(C)nc3C)=C(O)C(=O)N2CCN(C)C)cc(OC)c1OC` (stereo not given) it is 0.746%; for `CCOc1cc(CNCCN(C)C)c(Cl)cc1OCC(=O)NCCc1ccccc1` it is -2.91%.
The same measure for `CC(=O)c1nc(N2C(=O)C3CC=C(C)CC3C2=O)sc1C` (stereo not given): -0.266%; for `CC(NCCc1ccc(S(N)(=O)=O)cc1)C(=O)NCc1ccccc1` (stereo not given): -0.747%; for `CN(CC(O)COc1ccc(S(=O)(=O)N2CCOCC2)cc1Cl)C1CCCCC1` (stereo not given): -0.337%.
Regarding `COc1cc(-c2nc(S(=O)(=O)c3ccc(Cl)cc3)c(N(C)C)o2)cc(OC)c1OC`, the inhibition is -0.274%.
The same measure for `COc1ccc(N(CC(=O)N2CCOCC2)S(=O)(=O)c2ccccc2)cc1Cl`: -0.969%.
For `CCOc1cc(/C=N/NC(=O)c2ccc(CSc3nncn3C)cc2)ccc1OCC(=O)N1CCOCC1`, the inhibition is -3.73%.
In the case of `CCN(C(=O)COC(=O)/C=C/c1nc2ccccc2s1)C1CCS(=O)(=O)C1` (stereo not given), the inhibition is 0.0609%.
The same measure for `COc1cc(C2C3C(=O)N(c4ccccc4)C(=O)C3ON2c2ccccc2)ccc1O` (stereo not given): -0.569%.
As for `Cc1ccccc1N1C(=O)C2ON(c3ccccc3)C(c3ccncc3)C2C1=O` (stereo not given), the inhibition is -1.2%.
With `COc1ccc(N2CCN(C(=O)c3ccc(N4CCCCS4(=O)=O)cc3)CC2)cc1`, the inhibition is -1.77%.
Turning to `CCC1([N+](=O)[O-])COC(c2ccc(C)cc2)OC1` (stereo not given), the inhibition was -0.14%.
Consider `CCOC(=O)N1CCN(S(=O)(=O)N2CCCC(C(=O)NCCCN3CCC(C)CC3)C2)CC1` (stereo not given), for which the inhibition is -1.6%.
The figure for `Cc1ccccc1NC(=O)CCOc1ccccc1` is -0.379%; for `CCN(CC)c1ccc(NC(=O)CCc2nnc3ccc(N4CCCCC4)nn23)c(C)c1` it is 0.659%.
The figure for `CCc1ccc(C(=O)C(C)OC(=O)CN2C(=O)NC3(CCCC3)C2=O)cc1` (stereo not given) is -0.0354%.
`Cn1cc(CCC(=O)N2CCCC(C(=O)c3ccc(C(C)(C)C)cc3)C2)cn1` (stereo not given): the inhibition is -1.53%.
Regarding `CCc1ccc(OCC(=O)OC(C)C(=O)NC2CC2)cc1` (stereo not given), the inhibition is -0.543%.
The figure for `CCN(CC)c1ccc(C(=O)c2cnc(/N=C/N(C)C)s2)cc1` is -0.472%; for `Cn1c(=O)c2c(nc(N3CCOCC3)n2CCNC2=NCCC2)n(C)c1=O` it is 0.616%.
The same measure for `CN(C)S(=O)(=O)Oc1ccccc1C(=O)Nc1ccccc1Cl`: -2.53%.
Turning to `CCN(C(=O)Cc1nc(N)n[nH]1)C1(C(=O)Nc2ccccc2)CCCCC1`, the inhibition was -0.615%.
The figure for `CCC(C)Sc1nc2c(cnn2-c2ccc(F)cc2)c(=O)[nH]1` (stereo not given) is -0.979%.
The same measure for `O=C1NC(c2ccccc2)CCC1(Cl)Cl` (stereo not given): -0.102%; for `CC(C)CCN1CCN=C1N(C)C`: -2.49%; for `CN(CCc1cn[nH]c1)C(=O)CC1C(=O)NCCN1Cc1cccc(Oc2ccccc2)c1` (stereo not given): 0.0148%.
With `Cc1ccc(NC(=O)CN2C(=O)NC(C)(c3ccc(Cl)cc3)C2=O)c(Br)c1` (stereo not given), the inhibition is -4.23%.
The figure for `CCOC(=O)C(C)n1cnc2scc(-c3ccc(C)c(C)c3)c2c1=O` (stereo not given) is -1.15%; for `COCCN(C(=S)Nc1ccccc1OC)C1CCN(C(C)C)CC1` it is 61.8% (active).
The figure for `Cc1cccc(OCCNC(=S)NC(=O)c2cccnc2)c1` is -1.24%.
The same measure for `Cc1cccc(N2Cc3ccccc3C2=NC(=O)c2ccc(Cl)nc2)c1`: -3%.
With `CC(C)c1cc(N=O)cc(C(C)C)c1O`, the inhibition was -0.56%.
The same measure for `O=C(NCCCN1CCCC1=O)c1cccc(S(=O)(=O)NCc2ccccc2)c1`: -2.23%; for `COc1ccccc1CNC(=O)CNC(=O)c1cn(-c2ccccc2OC)c(=O)c2ccccc12`: -0.592%; for `Cc1cccc(NC(=O)CSc2nnc(CCNC(=O)OC(C)(C)C)o2)c1C`: 0.572%.
The same measure for `O=C(Cc1ccc(NC(=O)C2CCCN(C(=O)CCc3ccccc3)C2)cc1)Nc1ccc(C(=O)N2CCOCC2)cc1` (stereo not given): -1.16%; for `Clc1c(OCCCn2ccnc2)ccc2ccccc12`: -0.854%.
